MEKK3 PB1 HTS = MEKK3-MEK5 PB1 interaction, increase or decrease; AID 1529; binding response (% of control), % at 10 µM; actives 1.4% (n = 290,000); bead-based flow cytometry, Alexa488-MEK5 binding to MEKK3; actives lie on both sides; 0 = blocked by unlabeled MEK5, 100 = vehicle; Q99759;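 active = binding response more than 3 SD above or below the average of its plate-row segment, actives on both sides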;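 note: Alexa488 bead fluorescence after subtracting the streptavidin-only scavenger bead signal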
STK33 inh = inhibitors of human STK33 kinase; Q9BYT3; purified STK33, MBP phosphorylation, ADP-Glo luminescence; inhibition, % at 10 µM; actives 0.073% (n = 320,000); AID 2661;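 active = inhibition at or above 25%, using the most active replicate where run in duplicate; inactive = inhibition below 25%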
MEKK2mut PB1 HTS = signal of MEK5 binding to mutant human MEKK2 PB1 domain | actives 0.35% (n = 290,000) | AID 1530 | bead flow cytometry, Alexa488-MEK5 binding to MEKK2 mutant | percent response, % at 10 µM; in the data active = percent response above about 24%, passing the limit was not always enough
GSK3beta inhib = inhibitors of human GSK3beta kinase; GST-GSK3beta kinase, ADP-Glo luminescence, 60 min; hits give low values; AID 2097; activity score (negative = inhibition), % at 10 µM; actives 0.038% (n = 300,000);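 active = more than half of replicate wells score below -50%, meaning over 50% inhibition versus plate controls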;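 note: 0% = median DMSO wells and -100% = median GW8510 positive control wells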
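Test system – GST-tagged human GSK3beta kinase, cell-free · Incubation – 60 min enzyme reaction, room temperature · Signal – ADP-Glo luminescence · Also added – peptide substrate and ATP at 25 µM · Controls – DMSO neutral wells and GW8510 at 20 µM as positive · Buffer or medium – Tris/MgCl2 kinase buffer · Measure – Luminescence-derived activity versus plate DMSO and GW8510 wells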
MEKK2wt PB1 HTS = raises or lowers MEK5 binding to wildtype human MEKK2 PB1 domain. Q9Y2U5. AID 1531. actives 1.1% (n = 290,000). binding response (% of control), % at 10 µM. bead flow cytometry, Alexa488-MEK5 binding to MEKK2 WT; actives lie on both sides; in the data active = binding response below about 67% or above about 130%
GSK3 alpha inh = inhibitors of human GSK-3 alpha kinase | inhibition, % at 10 µM | actives 0.1% (n = 320,000) | ADP-Glo luminescence, 60 min;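 active = more than half of replicates show inhibition above 20%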;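 note: GST-tagged GSK-3 alpha with peptide substrate and 25 µM ATP; 0% = DMSO neutral wells and 100% = GW8510 positive control wells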
Target sequence (P49840 whole entry, looked up): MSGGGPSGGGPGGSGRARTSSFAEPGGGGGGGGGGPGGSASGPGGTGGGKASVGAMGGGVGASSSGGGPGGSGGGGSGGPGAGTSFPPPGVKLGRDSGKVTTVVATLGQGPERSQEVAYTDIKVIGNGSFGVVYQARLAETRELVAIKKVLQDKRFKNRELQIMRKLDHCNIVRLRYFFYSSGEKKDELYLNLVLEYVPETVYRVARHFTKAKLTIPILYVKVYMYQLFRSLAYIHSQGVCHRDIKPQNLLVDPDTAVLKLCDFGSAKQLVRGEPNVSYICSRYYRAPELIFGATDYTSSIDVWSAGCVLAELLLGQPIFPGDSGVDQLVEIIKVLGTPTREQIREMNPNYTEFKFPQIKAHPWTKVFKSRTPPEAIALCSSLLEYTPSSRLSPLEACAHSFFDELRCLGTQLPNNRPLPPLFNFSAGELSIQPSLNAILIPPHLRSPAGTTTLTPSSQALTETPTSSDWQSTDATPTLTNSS
MEKK2wt confirm = raises or lowers MEK5 binding to wildtype human MEKK2, retest; binding response (% of control), % at 10 µM; shares compounds with MEKK3 PB1 HTS; actives 2.4% (n = 5,900); bead flow cytometry, Alexa488-MEK5 binding to MEKK2 WT; actives lie on both sides; in the data active = binding response below about 16% or above about 210%; inactive = in between
MEKK2mut-MEK5 = signal of MEK5 binding to mutant human MEKK2, retest | shares compounds with MEKK3 PB1 HTS | bead flow cytometry, Alexa488-MEK5 binding to MEKK2 mutant | percent response, % at 10 µM | actives 2% (n = 5,900); in the data active = percent response mostly above about 71%, no sharp cut-off; inactive = mostly below about 38%;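 note: higher means compound restores mutant binding toward wildtype level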
MEKK3-MEK5 inh = MEKK3-MEK5 PB1 inhibition, single concentration confirmation; AID 1894; binding response (% of control), % at 10 µM; bead flow cytometry, Alexa488-MEK5 binding to MEKK3; hits give low values; shares compounds with MEKK3 PB1 HTS; actives 1.8% (n = 5,900);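 active = binding response below 72% of control, or above a set upper limit, though filed actives all read lower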;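 note: 100% = DMSO only wells and 0% = binding blocked by excess unlabeled MEK5; lower values mean stronger disruption of MEK5 binding to MEKK3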
Active calls of the source: *; nt = no result shown; [ ] = another dose, or the depositor's remark. In the library only some 2.1% were active in any assay of this set; here they are far more common.

SMILES	MEKK3 PB1 HTS	STK33 inh	MEKK2mut PB1 HTS	GSK3beta inhib	MEKK2wt PB1 HTS	GSK3 alpha inh	MEKK2wt confirm	MEKK2mut-MEK5	MEKK3-MEK5 inh
O=C(Cn1cnc2c(nnn2Cc2ccc(Cl)cc2)c1=O)N1CCCc2ccccc21	69.0*[inhibitor]	-2.2	-4.0	-0.8	80.0	-4.9	103.0	4.0	108.0
CC1CN(S(=O)(=O)c2ccc(C(=O)Nc3ccccc3F)cc2)CC(C)O1 (stereo not given)	nt	0.8	nt	nt	nt	-1.8	nt	nt	nt
Cc1ccc(C#N)c(SCc2ccccc2F)n1	49.0*[inhibitor]	-0.1	-14.0	0.2	59.0	-4.0	104.0	0.0	102.0
CCC(C)NS(=O)(=O)c1ccc(S(=O)(=O)N(CCc2ccc(OC)c(OC)c2)Cc2cccs2)cc1 (stereo not given)	147.0*	-2.4	-1.0	-0.8	107.0	-1.0	99.0	-2.0	102.0
CCCNc1nc(Cl)nc(Nc2ccc(Cl)cc2)n1	110.0	-0.6	10.0	-2.4	106.0	-1.8	nt	nt	nt
COC(=O)C(=NNc1c(C)n(C)n(-c2ccccc2)c1=O)C(=O)OC	141.0*	0.4	1.0	-2.1	112.0	-2.1	72.0	-16.0	74.0
CCOC(=O)C1=C(C)NC(=O)C1CC(=O)Nc1ccccc1 (stereo not given)	125.0*	-1.1	6.0	-2.0	115.0	-4.4	102.0	2.0	99.0
Nn1c(SCC(=O)NCCc2ccc(F)cc2)nnc1C1CCCCC1	nt	1.3	nt	nt	nt	-0.9	nt	nt	nt
Cc1c(CCOC(=O)CC23CC4CC(CC(C)(C4)C2)C3)sc[n+]1CC(=O)c1ccccc1	108.0	nt	6.0	-10.0	153.0*	12.6	155.0	7.0	101.0
COC(=O)c1c(NC(=O)CSc2nc(-c3ccco3)cc(C(F)(F)F)n2)sc2c1CCCC2	0.0*[inhibitor]	-2.3	-22.0	-23.1	-8.0*[inhibitor]	-0.5	108.0	12.0	109.0
Cc1nn(Cc2ccccc2)c(C)c1NC(=O)CSc1n[nH]c(C)c1[N+](=O)[O-]	134.0*	1.1	0.0	1.9	100.0	-0.2	100.0	0.0	100.0
CCC(=O)Nc1ccc(-c2nnc(SCC(=O)N3CCCCC3)n2C)cc1	2.0*[inhibitor]	-0.9	-15.0	1.4	1.0*[inhibitor]	-2.6	103.0	1.0	108.0
COc1ccc(/C=N/Nc2cc(N3CCCC3)nc(N3CCCC3)n2)cc1	130.0*	-0.9	4.0	-2.6	142.0*	-7.1	160.0	33.0	108.0
O=C(O)c1ccc(Oc2ccc(C(F)(F)F)cn2)cc1	91.0	-1.7	-9.0	-2.2	84.0	-1.3	nt	nt	nt
COc1ccc(NC(=O)/C(C#N)=C/c2cc(C)n(-c3ccc(N4CCOCC4)c([N+](=O)[O-])c3)c2C)cc1	132.0*	nt	0.0	-0.7	102.0	nt	102.0	3.0	106.0
CC(=O)c1ccc(NC(=O)CCNC(=O)c2ccc(Cl)cc2)cc1	106.0	-1.6	9.0	-22.6	103.0	0.8	nt	nt	nt
O=C(CN1C(=O)NC2(CCCc3ccccc32)C1=O)N1CCc2ccccc2C1 (stereo not given)	106.0	-1.4	4.0	2.2	103.0	-0.7	nt	nt	nt
O=C1c2ccccc2C(=O)N1CN(C(=O)COc1ccc(Cl)cc1Cl)c1cccc(F)c1	139.0*	0.0	1.0	2.9	105.0	-1.2	99.0	-1.0	100.0
CCOC(=O)C1CCN(C(=O)CSc2ccc(Br)cc2)CC1	101.0	-0.2	3.0	2.4	98.0	-4.0	nt	nt	nt
Cc1ccccc1OCC(=O)Nc1ccc(S(=O)(=O)Nc2ccccn2)cc1	136.0*	0.4	0.0	10.9	109.0	-2.6	96.0	1.0	100.0
O=C(Nc1ccccc1)c1ccc(NCc2cccnc2)c(S(=O)(=O)N2CCOCC2)c1	123.0*	0.0	7.0	-1.4	129.0	-0.8	100.0	-4.0	97.0
COc1ccc(CNC(=O)C[C@H]2C(=O)N(CCc3ccccc3)C[C@@H]2Cc2ccccc2)cc1	99.0	-1.2	-2.0	-2.1	98.0	-3.1	nt	nt	nt
CCOc1ccc(CNC(=O)Cn2ccc3cc(S(=O)(=O)N4CCCCCC4)ccc32)cc1	100.0	-2.0	2.0	-26.6	95.0	3.6	nt	nt	nt
O=C(CSc1nc2nc3c(cc2c(=O)n1-c1ccccc1)CCCC3)Nc1cccc2ccccc12	113.0	0.2	0.0	2.1	101.0	-0.6	nt	nt	nt
CCN(CC)c1ccc(/C=N/NC(=O)c2cc(C)nc3ccccc23)cc1	106.0	-1.6	-1.0	-0.8	101.0	-1.8	nt	nt	nt
SMILES	MEKK3 PB1 HTS	STK33 inh	MEKK2mut PB1 HTS	GSK3beta inhib	MEKK2wt PB1 HTS	GSK3 alpha inh	MEKK2wt confirm	MEKK2mut-MEK5	MEKK3-MEK5 inh
CCCc1cc(=O)[nH]c2nnc(SCC(=O)N3CC(C)OC(C)C3)n12 (stereo not given)	nt	-0.4	nt	1.9	nt	-4.2	nt	nt	nt
C#CCOCCOCCOCCNc1nc(N2CCN(C(=O)C([C@@H](C)CC)n3cc(C(N)CC(C)C)nn3)CC2)nc(N2CCN(C(=O)[C@H](CCC(=O)O)n3cc(C(N)Cc4ccc(O)cc4)nn3)CC2)n1 (stereo not given in full)	105.0	-3.5	9.0	2.2	113.0	-0.7	nt	nt	nt
COc1cc2c3nnc(-c4ccc(F)cc4)c-3cn(Cc3ccccc3F)c2cc1OC	92.0	nt	-2.0	nt	100.0	nt	nt	nt	nt
C/C(=N\NC(=O)c1ccc(Cl)c(S(=O)(=O)Nc2ccccc2Cl)c1)c1ccncc1	145.0*	0.6	2.0	3.8	106.0	1.5	99.0	3.0	100.0
CN(CCS(=O)(=O)c1ccc(Cl)cc1)Cc1cccnc1	138.0*	0.6	29.0	-1.4	119.0	3.9	100.0	-1.0	101.0
Cn1c(=O)cc(N2CCCCC2)[nH]c1=O	106.0	0.0	5.0	-1.1	105.0	3.1	nt	nt	nt
CCCCC(CCC(=O)Nc1ccc(C(=O)OC)cc1)C(=O)O (stereo not given)	123.0*	0.8	12.0	3.6	122.0	-1.8	94.0	-5.0	93.0
COc1ccc(NC(=O)COc2nsnc2N2CCCCC2)cc1	27.0*[inhibitor]	-0.9	-33.0	-1.1	44.0*[inhibitor]	-2.8	95.0	-1.0	99.0
CC1(C)CC(N=Cc2c(O)n(Cc3ccc4c(c3)OCO4)c(=O)c3ccccc23)CC(C)(C)N1	99.0	-1.0	16.0	-3.7	149.0*	-1.0	160.0	24.0	106.0
Cc1ccc(-c2csc3nc4c5ccccc5c(NCCCN5CCOCC5)nn4c(=O)c23)cc1	103.0	0.1	15.0	3.4	145.0*	0.0	175.0	34.0	105.0
COc1ccc(C2/C=C\CN(C(=O)NC34CC5CC(CC(C5)C3)C4)CC(=O)N2Cc2ccc(F)cc2)cc1 (stereo not given)	123.0	3.1	2.0	-1.3	147.0*	-0.9	96.0	-1.0	102.0
O=C(Nc1cc(-c2ccccc2)[nH]n1)c1ccccc1F	35.0*[inhibitor]	3.2	-48.0	-2.7	38.0*[inhibitor]	12.0	104.0	5.0	102.0
O=C(CCSCCc1ccncc1)NCCCN1CCOCC1	91.0	1.0	-5.0	1.2	98.0	-2.3	nt	nt	nt

Screening data as filed in PubChem.
